The text below walks through data of ChEMBL document CHEMBL2417524, “Cytotoxic clerodane diterpenoids from the leaves and twigs of Casearia balansae” (J Nat Prod, 2013).

In one assay the test system is WI-38. The experiment in a line: Cytotoxicity against human WI38 cells after 72 hrs by MTT assay. The conditions noted are these: WI-38, 72 h. It is filed as cell-based. The gist of the method:
(§1)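 Antiproliferative screen on cancer lines PC3, DU145, SKOV3 and A549 and on normal human WI-38 fibroblasts. Paclitaxel was the positive control and DMSO the negative control. IC50 in μM reported as the mean of duplicate measurements.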
For orientation: Tetrazolium dyes change colour on reduction, which living cells bring about.

A further assay has as its system A549. The experiment in a line: Cytotoxicity against human A549 cells after 72 hrs by MTT assay. It is filed as functional, cell-based. Particulars: A549, 72 h. The gist of the method:
as §1

In the next assay the test system is DU-145. Description: Cytotoxicity against human DU145 cells after 72 hrs by MTT assay. Format: functional, cell-based. Particulars: DU-145, 72 h. In short, it runs like this:
as §1

In a further assay the test system is SK-OV-3. The experiment in a line: Cytotoxicity against human SKOV3 cells after 72 hrs by MTT assay. It is filed as functional, cell-based. The conditions noted are these: SK-OV-3, 72 h. In short, it runs like this:
as §1

A further assay has as its system PC-3. Description: Cytotoxicity against human PC3 cells after 72 hrs by MTT assay. Format: functional, cell-based. Particulars: PC-3, 72 h. The gist of the method: as §1

On to `C=CC(=C)CC[C@]1(C)[C@H]2C[C@H]3C[C@@H]4[C@@H](OC(C)=O)O[C@H](O3)[C@@]42CC[C@@H]1C`, for which the IC50 (commonly the point on the concentration scale where inhibition reaches its midpoint) in the assay on WI-38 came to 51 µM; with A549, 24 µM; with DU-145 it was 14.1 µM; with SK-OV-3 it was 36.2 µM; in the assay with PC-3, 5.6 µM.

Consider `C=CC(=C)CC[C@]1(C)[C@H]2C[C@H](OC(=O)C(C)CC)C=C3[C@H](OC(C)=O)O[C@H](OC(C)=O)[C@@]32[C@H](O)C[C@@H]1C` (relative stereo), for which the IC50 turned out to be 9.8 µM in the assay on WI-38; 5.7 µM in the assay with A549; 4.3 µM in the assay with DU-145; 5.1 µM in the assay on SK-OV-3; 4.5 µM in the assay with PC-3.

Consider `C=CC(=C)CC[C@]1(C)[C@H]2C[C@@H](O)C[C@@H]3[C@H](OC(=O)CCC)O[C@H](OC(C)=O)[C@@]32CC[C@@H]1C` (relative stereo), for which the IC50 was 21.1 µM in the assay with WI-38; 16.2 µM in the assay with A549; 5.8 µM in the assay on DU-145; 10.2 µM in the assay on SK-OV-3; 6.3 µM in the assay on PC-3.

With `CC(=O)O[C@H]1C(=O)[C@@]2(C)[C@H]([C@H](OC(=O)c3ccccc3)[C@]3(O)C[C@H](OC(=O)[C@H](O)[C@@H](NC(=O)c4ccccc4)c4ccccc4)C(C)=C1C3(C)C)[C@]1(OC(C)=O)CO[C@@H]1C[C@@H]2O` [PACLITAXEL], the IC50 was determined as 0.05 µM in the assay with WI-38, 0.04 µM in the assay on DU-145 and 0.02 µM with PC-3.

Take `C=CC(=C)CC[C@]1(C)[C@H]2CC(=O)C=C3[C@H](OC(C)=O)O[C@H](OC(C)=O)[C@@]32[C@H](OC)C[C@@H]1C` (relative stereo): the IC50 in the assay with WI-38 was 20.3 µM; with A549, 13.3 µM; in the assay with DU-145, 5.6 µM; in the assay on SK-OV-3, 17.6 µM; in the assay with PC-3 it was 6.5 µM.

As to `C=CC(=C)CC[C@]1(C)[C@H]2C[C@@H](OC(C)=O)C=C3[C@@H](OCC)O[C@H](OC(C)=O)[C@@]32[C@H](OC)C[C@@H]1C` (relative stereo), the IC50 amounted to 55.7 µM in the assay on WI-38; 53.3 µM with A549; 47.2 µM in the assay with DU-145; 35.9 µM in the assay with SK-OV-3; 34.2 µM in the assay with PC-3.

With `C=CC(=C)CC[C@]1(C)[C@H]2C[C@H]3C[C@@H]4[C@H](OC(C)=O)O[C@H](O3)[C@@]42CC[C@@H]1C`, the IC50 in the assay with WI-38 stood at 41 µM; with A549 it was 19.7 µM; in the assay on DU-145 it was 13.3 µM; with SK-OV-3 it was 30.6 µM; in the assay with PC-3, 6.2 µM.

As to `C=CC(=C)CC[C@]1(C)[C@H]2C[C@H](OC(=O)C(C)CC)C=C3[C@@H](OCC)O[C@H](OC(C)=O)[C@@]32[C@H](O)C[C@@H]1C` (relative stereo), the IC50 with WI-38 was determined as 60.2 µM; in the assay with A549 it was 49.8 µM; in the assay on DU-145 it was 14.8 µM; in the assay with SK-OV-3, 15.3 µM; with PC-3, 46.9 µM.

Consider `C=CC(=C)CC[C@]1(C)[C@H]2C[C@H](O)C[C@@H]3[C@H](OC(=O)CCC)O[C@H](OC(C)=O)[C@@]32CC[C@@H]1C`, for which the IC50 stood at 58.1 µM with WI-38; 13.9 µM with A549; 67.2 µM in the assay on DU-145; 25.3 µM in the assay on SK-OV-3; 7.2 µM in the assay with PC-3.

As to `C=CC(=C)CC[C@]1(C)[C@H]2C[C@H](OC(=O)C(C)CC)C=C3[C@H](OC(=O)CCC)O[C@H](OC(C)=O)[C@@]32[C@H](O)C[C@@H]1C` (stereo partly drawn) [CASEAMEMBRIN A], the IC50 stood at 19.6 µM with WI-38; 15.7 µM in the assay on A549; 5 µM in the assay with DU-145; 8.7 µM in the assay with SK-OV-3; 10.5 µM in the assay on PC-3.

Turning to `C=CC(=C)CC[C@]1(C)[C@H]2C[C@@H](OC(C)=O)C[C@@H]3[C@H](OC(C)=O)O[C@H](OC(C)=O)[C@@]32CC[C@@H]1C` (relative stereo), the IC50 came out at 56.9 µM with WI-38; 66.2 µM in the assay on A549; 20 µM with DU-145; 38.2 µM in the assay on SK-OV-3; 36.1 µM in the assay on PC-3.

Consider `C=CC(=C)CC[C@]1(C)[C@H]2CC(=O)C=C3[C@H](OC(=O)CCC)O[C@H](OC(C)=O)[C@@]32[C@H](OC)C[C@@H]1C` (relative stereo), for which the IC50 in the assay with WI-38 was 14.8 µM; in the assay with A549, 11.3 µM; with DU-145, 7.2 µM; in the assay on SK-OV-3, 7.2 µM; in the assay with PC-3, 4.6 µM.

Regarding `C=CC(=C)CC[C@]1(C)[C@H]2C[C@@H](OC(C)=O)C=C3[C@H](OC(C)=O)O[C@H](OC(C)=O)[C@@]32[C@H](OC)C[C@@H]1C`, the IC50 in the assay on WI-38 came to 13.3 µM; with A549 it was 7.1 µM; in the assay with DU-145 it was 4.3 µM; in the assay on SK-OV-3, 6.2 µM; in the assay with PC-3, 4.7 µM.

For `C=C(C)[C@@H](C)C[C@@H](O)[C@@H](C)[C@H]1CC[C@@]2(C)[C@@H]3CCC4=C(C[C@]35O[C@@H]5C[C@]12C)C(=O)C=CC4(C)C` (relative stereo), the half-maximal inhibitory concentration (IC50) was 78.4 µM with WI-38; 37.7 µM in the assay with A549; 26.1 µM in the assay with DU-145; 73.8 µM in the assay on SK-OV-3; 22.5 µM in the assay on PC-3.

With `C=CC(=C)CC[C@]1(C)[C@H]2C[C@H](OC(=O)C(C)CC)C=C3[C@H](OC(C)=O)O[C@@H](OC(C)=O)[C@@]32[C@H](OC)C[C@@H]1C` (relative stereo), the IC50 in the assay on WI-38 was found to be 13.3 µM; with A549, 7.9 µM; in the assay on DU-145, 4.8 µM; in the assay on SK-OV-3, 7.2 µM; in the assay on PC-3, 5.6 µM.

Take `C=CC(=C)CC[C@]1(C)[C@H](C)CC[C@@]23[C@@H](OC(C)=O)O[C@H](OC(C)=O)[C@@H]2C[C@H](O)C[C@@H]13` (relative stereo): the IC50 was found to be 26.3 µM with WI-38; 15.2 µM in the assay on A549; 6.6 µM with DU-145; 17.9 µM in the assay on SK-OV-3; 8.2 µM in the assay on PC-3.

`C=CC(=C)CC[C@]1(C)[C@H]2C[C@H](OC(C)=O)C=C3[C@@H](OCC)O[C@H](OC(C)=O)[C@@]32[C@H](OC)C[C@@H]1C`: the IC50 with WI-38 is 57.6 µM; in the assay with A549, 45.2 µM; with DU-145, 51.7 µM; in the assay on SK-OV-3 it was 99.8 µM; in the assay with PC-3, 46.4 µM.
